Drawing on ChEMBL document CHEMBL1152466, “Hepatitis B virus e antigen loss during adefovir dipivoxil therapy is associated with enhanced virus-specific CD4+ T-cell reactivity” (2008), this text covers Activity for one compound.

Structures are written as SMILES. Calls of active or inactive are those of the source.

Assay [1] relates to PBMC. The assay is described as follows: Increase in HBV-specific IL12p70 level in HBcAg-stimulated human PBMC at 10 to 30 mg per day by ELISA. The class given is functional, cell-based. For orientation: In an ELISA, binding on a coated surface is turned into a signal by an enzyme label.
In assay [2] the test system is Hepatitis B virus. The assay is described as follows: Antiviral activity against HBV infected patients assessed as ALT level at 10 to 30 mg per day after 48 weeks […]. Type of assay: functional.
Assay [3] has as its system Hepatitis B virus. The experiment in a line: Antiviral activity against HBV infected in human assessed as reduction in serum viral DNA level at 10 to 30 mg per day after 48 weeks. Type of assay: functional.
The species entered for assay [4] is Homo sapiens. The assay is described as follows: Increase in HBV-specific IFN-gamma-producing CD4+ cell proliferation in patients with […] chronic hepatitis B assessed as [3H]thymidine incorporation after 16 weeks by beta counting relative to baseline. Type of assay: functional, organism-based. The gist of the method:
(§1)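 Freshly isolated patient PBMC (density gradient) at 2 × 10⁶/ml in RPMI with 10% human AB serum. rHBcAg (1 μg/ml) was added to quadruplicate wells, with tetanus toxoid (0.5 μg/ml) and phytohemagglutinin (1 μg/ml) as controls. After 6 days, 0.5 μCi/well [³H]thymidine pulse and beta counting. Stimulation index = mean cpm antigen/medium. The positive cutoff was mean + 3 SD of 15–20 controls per center.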

The species entered for assay [5] is Homo sapiens. The assay is described as follows: Increase in HBV-specific IFN-gamma-producing CD4+ cell proliferation in patients with […] chronic hepatitis B assessed as [3H]thymidine incorporation after 40 weeks by beta counting relative to baseline. Type of assay: functional, organism-based. The gist of the method:
as §1

For assay [6], the species on record is Homo sapiens. The assay is described as follows: Increase in HBV-specific IFN-gamma-producing CD4+ cell proliferation in patients with […] chronic hepatitis B assessed as [3H]thymidine incorporation after 48 weeks by beta counting relative to baseline. The class given is functional, organism-based. The gist of the method:
as §1
In general terms: Incorporation of labelled thymidine or its analogues reports DNA synthesis.

Assay [7] is filed under the species Homo sapiens. The experiment in a line: Increase in HBV-specific IFN-gamma-producing CD4+ cell proliferation in patients with […] chronic hepatitis B assessed as [3H]thymidine incorporation by beta counting relative to baseline. The class given is functional. The gist of the method:
as §1

Assay [8] deals with PBMC. The experiment in a line: Increase in HBV-specific IFN-gamma production in HBcAg-stimulated human PBMC assessed as INFgamma production index at 10 to 30 mg per day after 4 weeks […]. The class given is functional. The gist of the method: (§2)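 PBMC at 3 × 10⁶/ml in RPMI with 10% human AB serum, cultured in quadruplicate for 6 days with or without rHBcAg (1 μg/ml). IFN-γ in cell-free supernatants (kept at −20°C) was measured by ELISA. Index = mean pg/ml IFN-γ of the four HBcAg-stimulated replicates divided by that of medium-only cultures, calculated at each protocol time point.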

The subject of assay [9] is PBMC. The assay is described as follows: Increase in HBV-specific IFN-gamma production in HBcAg-stimulated human PBMC assessed as INFgamma production index at 10 to 30 mg per day after 8 weeks by […]. Type of assay: functional. Summed up:
as §2

Assay [10] relates to PBMC. The experiment in a line: Increase in HBV-specific IFN-gamma production in HBcAg-stimulated human PBMC assessed as INFgamma production index at 10 to 30 mg per day after 16 weeks […]. Type of assay: functional. The gist of the method: as §2
Assay [11] deals with PBMC. The assay is described as follows: Increase in HBV-specific IFN-gamma production in HBcAg-stimulated human PBMC assessed as INFgamma production index at 10 to 30 mg per day after 24 weeks by […]. The class given is functional. The gist of the method: as §2
In assay [12] the test system is PBMC. The assay is described as follows: Increase in HBV-specific IFN-gamma production in HBcAg-stimulated human PBMC assessed as INFgamma production index at 10 to 30 mg per day after 40 weeks by […]. The class given is functional. Summed up: as §2
Assay [13] relates to PBMC. The experiment in a line: Increase in HBV-specific IFN-gamma production in HBcAg-stimulated human PBMC assessed as INFgamma production index at 10 to 30 mg per day after 48 weeks by […]. Type of assay: functional. Summed up:
as §2

The subject of assay [14] is PBMC. The assay is described as follows: Increase in HBV-specific IL8 in HBcAg-stimulated human PBMC at 10 to 30 mg per day by ELISA. Type of assay: functional, cell-based.
Assay [15] deals with PBMC. The experiment in a line: Increase in HBV-specific IP10 in HBcAg-stimulated human PBMC at 10 to 30 mg per day by ELISA. The class given is functional, cell-based.
In assay [16] the test system is PBMC. The experiment in a line: Increase in HBV-specific Fas ligand level in HBcAg-stimulated human PBMC at 10 to 30 mg per day by ELISA. The class given is functional, cell-based.
The test system of assay [17] is PBMC. The assay is described as follows: Increase in HBV-specific IL2 level in HBcAg-stimulated human PBMC at 10 to 30 mg per day by ELISA. The class given is functional, cell-based.
Assay [18] has as its system PBMC. The experiment in a line: Increase in HBV-specific IL5 level in HBcAg-stimulated human PBMC at 10 to 30 mg per day by ELISA. Type of assay: functional, cell-based.
Assay [19] is filed under the species Homo sapiens. The assay is described as follows: Serum IL10 level in human at baseline at 10 to 30 mg per day by cytometric bead array.

On to `CC(C)(C)C(=O)OCOP(=O)(COCCn1cnc2c(N)ncnc21)OCOC(=O)C(C)(C)C` [ADEFOVIR DIPIVOXIL], for which the outcome with PBMC [1], in the assay with PBMC [16], in the assay with PBMC [17] and in the assay on PBMC [18] was inactive. Besides, the Activity in the assay on Hepatitis B virus [2] was 35 IU/ml; with Hepatitis B virus [3], -5.3 log10CFU/ml; in the assay filed under Homo sapiens [7] it was 15%; in the assay with PBMC [8], 58.9; with PBMC [9], 184.3; in the assay with PBMC [10], 63.9. In addition, the Activity in the assay with PBMC [11] worked out at 26.3; in the assay on PBMC [12], 61.5; with PBMC [13], 18; in the assay listed under Homo sapiens [19] it was 32 pg/mL. The result in the assay listed under Homo sapiens [4], in the assay filed under Homo sapiens [5], in the assay listed under Homo sapiens [6], in the assay with PBMC [14] and in the assay with PBMC [15] was Active.
